# hIAP act: increases human intestinal alkaline phosphatase activity; 0.16% of 330,000 active; P09923; AID 2524; activation factor at 10 µM; purified human IAP, CDP-Star luminescence, 30 min; hits give high values; 1 = vehicle-only enzyme, 0 = enzyme-free background;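 active = activation factor of the enzyme at least 2-fold when tested at 20 µM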
# Target sequence (P09923 whole entry, looked up): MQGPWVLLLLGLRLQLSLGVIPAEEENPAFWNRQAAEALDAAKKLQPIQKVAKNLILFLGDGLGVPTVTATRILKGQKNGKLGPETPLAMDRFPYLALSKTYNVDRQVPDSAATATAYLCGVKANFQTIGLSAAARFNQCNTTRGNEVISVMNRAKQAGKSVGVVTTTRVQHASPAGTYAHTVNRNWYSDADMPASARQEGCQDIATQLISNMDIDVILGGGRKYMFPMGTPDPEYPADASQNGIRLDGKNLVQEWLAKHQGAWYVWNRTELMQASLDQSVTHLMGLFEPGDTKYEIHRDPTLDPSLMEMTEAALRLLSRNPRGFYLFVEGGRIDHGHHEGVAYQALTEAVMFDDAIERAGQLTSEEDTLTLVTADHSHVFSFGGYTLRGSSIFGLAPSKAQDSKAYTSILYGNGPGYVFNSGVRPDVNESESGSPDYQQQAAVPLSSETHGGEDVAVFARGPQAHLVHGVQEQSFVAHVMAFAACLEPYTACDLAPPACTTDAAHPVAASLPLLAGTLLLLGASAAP
# bIAP inhibitor: blocks bovine intestinal alkaline phosphatase activity; purified bovine IAP, CDP-star luminescence, 30 min; inhibition, % at 20 µM; 190,000 tested, under 10 active; AID 1019;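 active = over 50% inhibition of intestinal alkaline phosphatase at 20 µM in the single-dose screen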
#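 Assay system: bovine IAP enzyme; medium: DEA buffer 100 mM, pH 9.8, with MgCl2 1.0 mM, ZnCl2 0.02 mM; doses: 20 µM single dose; incubation: enzyme reaction for 30 min at room temperature; detection: CDP-star luminescence signal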
# bIAP act: increases bovine intestinal alkaline phosphatase activity | purified bovine IAP, CDP-star luminescence, 30 min; hits give high values; fold of DMSO-control signal, blank-subtracted | activation factor at 20 µM | 0.17% of 200,000 active;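 active = activation factor of 2 or more at 20 µM, a signal rise over negative controls twice the positive control's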
# mIAP block: blocks mouse intestinal alkaline phosphatase. purified mouse IAP, CDP-Star luminescence, 30 min. inhibition, % at 10 µM. 0.2% of 330,000 active;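 active = inhibition of at least 40% at 10 µM in the primary screen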;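 also: plate controls were DMSO with enzyme for no effect and no enzyme wells for full effect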
# hIAP block: blocks human intestinal alkaline phosphatase | inhibition, % at 10 µM | P09923 | 0.12% of 330,000 active | purified IAP, CDP-Star luminescence, 30 min | AID 2544;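 active = inhibition reaching a set limit with compound at 10 µM in the primary screen, cut at about 35% in these data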;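 also: plate controls were DMSO wells with enzyme for no effect and no-enzyme buffer wells for full effect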
# mIAP act: increases mouse intestinal alkaline phosphatase activity; muIAP, CDP-Star luminescence, 30 min; hits give high values; 1 = vehicle-only enzyme signal, 0 = enzyme-free wells; activation factor at 10 µM; 0.24% of 330,000 active; AID 2805;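 active = activation factor of at least 2 at 20 µM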
#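 Assay system: mouse IAP enzyme; Reagent: CDP-Star chemiluminescent phosphatase substrate; Compound: DMSO-dissolved test compounds; Incubation: 30 min, room temperature; Technique: luminescence from enzymatic CDP-Star hydrolysis; Controls: DMSO-only wells and no-enzyme negative control.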
# hIAP act confirm: human IAP activation confirmation. purified IAP, CDP-Star luminescence, 30 min; hits give low values. AID 434926. 10% of 880 active. shares compounds with hIAP act. activation (%Activity, negative = activation), % at 8.3 µM;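 active = at least twofold enzyme activation in any of six single-dose repeats, which the averaged readout prints as negative percent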
# The depositor's hits bear a star; nt = no result given; + = active, no number; ! = not active in a repeat. In the library only some 0.79% were active in any assay of this set; here they are far more common.
SMILES,hIAP act,bIAP inhibitor,bIAP act,mIAP block,hIAP block,mIAP act,hIAP act confirm
CC(C)C(NC(=O)c1ccc(F)cc1)C(=O)NC1(C)CCS(=O)(=O)C1 (stereo unspecified),1.2,nt,nt,-5,-17,1.1,nt
COc1ccc(CNc2ccc(C)c(C)c2)cc1,1,8,0.9,-1,-4,1,nt
CC(=O)Nc1ccc(S(=O)(=O)Nc2nc3ccccc3nc2Nc2cccc(O)c2)cc1,1.1,nt,nt,9,-12,0.91,nt
CCCCCN(C(=O)CCC(=O)OCc1ccc(C(C)C)cc1)c1c(N)n(CCCC)c(=O)[nH]c1=O,1.1,nt,nt,-24,-5,1.2,nt
Nc1c(N2CCCC2)cc(Cl)c2nonc12,0.65,26,0.7,12,35*,0.88,41
CCc1ccc(NC(=S)NC2CC3CCC(C2)N3Cc2ccco2)cc1 (stereo unspecified),1,5,0.9,-32,-4,1.3,nt
CC(C)(C)c1ccc(OC(=O)c2cccnc2)cc1,1,6,0.9,-4,-5,1,nt
Cc1ccc(SC(C)C(=O)Nc2ncn[nH]2)cc1 (stereo unspecified),2.4*,-52,1.5,-16,-139,1.2,11
Cc1cccc(OCC(=O)NNC(=O)c2ccc3nc[nH]c3c2)c1,2.4*,nt,nt,0,-136,1,-117*
CC(=O)c1cccc(NC(=O)NC2CCCc3ccccc32)c1 (stereo unspecified),0.96,0,1,-38,4,1.4,nt
Cc1c(Cl)cccc1NC(=O)C(=O)NNS(=O)(=O)c1ccc(F)cc1,2.4*,nt,nt,20,-139,0.8,-20
CCOc1ccc(S(=O)(=O)Nc2ncn[nH]2)cc1,0.89,nt,nt,0,11,1,nt
O=C(COc1ccc2c3c(c(=O)oc2c1)CCCC3)N1CCN(c2ccccc2)CC1,0.63,nt,nt,4,37*,0.96,-27
Cc1ccc(NC(=S)NNC(=O)c2ccccc2O)c(C)c1,2.3*,-52,1.5,15,-125,0.85,-35
CCn1c2ccccc2c2cc(NC(=O)c3coc(=O)c(Br)c3)ccc21,0.58,nt,nt,15,42*,0.85,39
CCOc1ccccc1C(=O)NC1CC2CCCC(C1)N2Cc1nnnn1Cc1ccco1 (stereo unspecified),1,4,1,8,-1,0.92,nt
CC(=O)NN1C(=O)/C(=C\c2ccccc2)SC1=S,0.93,4,1,-3,7,1,nt
COc1ccc2[nH]c(C(=O)N/N=C/c3ccc(O)cc3O)cc2c1,2*,nt,nt,18,-104,0.82,-9
O=C(CN1CCN(C(=O)C2COc3ccccc3O2)CC1)Nc1ccccc1 (stereo unspecified),0.6,nt,nt,9,40*,0.91,-9
Cn1ncc2c1ncn1nc(CCc3ccccc3)nc21,0.61,29,0.7,8,39*,0.92,-18
Cc1cc(C(=O)COC(=O)COc2ccccc2C#N)c(C)n1CC1CCCO1 (stereo unspecified),0.89,nt,nt,0,11,1,nt
COc1cc(/C=C2\SC(=S)N(N3CCOCC3)C2=O)ccc1O,0.56,nt,nt,34,44*,0.66,-24
CCOc1cc(/C=C2/C(=O)ON=C2C)cc(Br)c1O,0.61,nt,nt,5,38*,0.95,9
Cc1nc([N+](=O)[O-])cn1CC(=O)Nc1ccc(F)c(Cl)c1,1.1,nt,nt,-5,-6,1,nt
CCOC(=O)CSc1nc2c(c(=O)[nH]c(=O)n2C)n1CCc1ccccc1,1.1,10,0.9,-10,-11,1.1,nt
SMILES,hIAP act,bIAP inhibitor,bIAP act,mIAP block,hIAP block,mIAP act,hIAP act confirm
COc1cccc(NC(=O)Nc2ccc(CC(=O)O)cc2)c1,1,-4,1,8,-1,0.92,nt
CCCNC(=O)N1CCN(Cc2ccco2)CC1,1.2,-5,1,-9,-15,1.1,nt
c1ccc(-c2nc(NCCCN3CCOCC3)c3ccccc3n2)cc1,2*,4,1,0,-104,1,-9
Nc1cc(Nc2ccccc2)ccn1,0.62,nt,nt,4,38*,0.96,8
O=C(COC(=O)c1cc(Br)ccc1Cl)NC(=O)NCc1ccccc1,0.97,1,1,9,3,0.91,nt
Cc1ccc(C(=O)N/C(=C\c2ccco2)C(=O)NCCCn2ccnc2)cc1C,0.14,-24,1.2,-6,86*,1.1,-63
O=C(Nc1ccc([N+](=O)[O-])cc1Cl)c1cc(Cl)ccc1O,1,nt,nt,2,0,0.97,nt
CCN1CCN(C(c2cccs2)C(C)NC(=S)Nc2cc(C)ccc2C)CC1 (stereo unspecified),0.98,nt,nt,-10,2,1.1,nt
Cn1cccc1-c1cc(C(=O)N/N=C/c2cc(Br)ccc2O)[nH]n1,2.5*,nt,nt,29,-154,0.71,-2
COc1ccc2oc(C(=O)Nc3ccc(S(=O)(=O)N(C)C4CCN(C)CC4)cc3)c(C)c2c1,1.1,nt,nt,6,-7,0.94,nt
CSC1=C(C#N)C(c2ccccc2Cl)C(C(C)=O)=C(C)N1 (stereo unspecified),0.65,8,0.9,2,35*,0.98,-66
Cc1ccc(NS(=O)(=O)c2ccc(-c3cnc(C4CC4)o3)cc2)cc1,0.63,nt,nt,1,37*,0.99,-5
Nc1nnc(Cc2cccc(Br)c2)s1,2.1*,nt,nt,-3,-106,1,-41
COc1ccc(C2c3ccc(O)cc3Oc3ncn4nc(-c5ccncc5)nc4c32)cc1OC (stereo unspecified),0.59,nt,nt,14,41*,0.86,4
Cc1cc(NC(=O)CSc2nnc(-c3ccc([N+](=O)[O-])cc3)o2)no1,0.65,nt,nt,-3,35*,1,-61
Cc1ccc(OCC(=O)NNC(=O)c2cc(C)[nH]n2)cc1,0.9,-2,1,15,10,0.85,nt
N#C/C(=C\c1ccc(O)c(O)c1)C(=O)Nc1ccccc1,0.48,nt,nt,25,52*,0.75,3
O=C(Nc1cccnc1Cl)c1cc2ccccc2o1,1.1,nt,nt,-3,-5,1,nt
COc1ccc(C2=NN(C3=NN=C(N)Cc4ncnn43)C(O)(C(F)(F)F)C2)cc1 (stereo unspecified),2.6*,-72,1.7,14,-160,0.86,42
O=C(CNC(=S)N(CCCN1CCOCC1)Cc1cccs1)NCc1ccc(Cl)cc1,2.9*,nt,nt,-8,-186,1.1,-51
Cc1ccc(S(=O)(=O)Nc2nc3ccccc3nc2NCc2ccco2)cc1,2.1*,5,1,4,-112,0.96,19
O=c1[nH]c2ccc(S(=O)(=O)N3CCN(c4ccc(F)cc4)CC3)cc2o1,1,nt,nt,19,0,0.81,nt
Cc1ccc(S(=O)(=O)NCC(=O)N/N=C/c2ccccc2O)cc1,2.2*,-45,1.4,29,-118,0.71,-63
O=C(CN1CCN(S(=O)(=O)c2ccc3ccccc3c2)CC1)Nc1ccc2c(c1)CCC2,2*,12,0.9,17,-104,0.83,-3
O=C(/C=C/c1ccc(S(=O)(=O)N2CCOCC2)cc1)NCc1ccccc1F,0.97,nt,nt,-7,3,1.1,nt
CC(C)CC1Nc2ncnc(N3CCCCC3)c2N(Cc2ccc(Br)cc2)C1=O (stereo unspecified),0.91,nt,nt,-6,9,1.1,nt
